Where a name gives a salt, the structure may show the parent alone.
Columns and labels:
MCF-10A = experiment: Cytotoxicity against human MCF10A cells after 72 hrs by cell counting kit-8 analysis; type: cell-based
Outline: (§1)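 Cells seeded at 2×10^5 or 1×10^5 per well, grown overnight in medium with 10% FBS at 37 °C, 5% CO₂, then FBS-starved 4 h. Graded compound concentrations given for 72 h. CCK-8 then added for 4 h and absorbance read at 450 nm. IC50 from a four-parameter logistic fit; mean ± S.D. of three experiments, each in triplicate.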

[1] = target: DNA topoisomerase 2-alpha (Homo sapiens) (UniProt P11388); experiment: Inhibition of human DNA topoisomerase 2 alpha-mediated DNA relaxation at 20 uM incubated for 30 mins using pBR322 DNA substrate by ethidium bromide dye-based agarose gel electrophoresis
Chain of DNA topoisomerase 2-alpha (Homo sapiens) (P11388 whole entry): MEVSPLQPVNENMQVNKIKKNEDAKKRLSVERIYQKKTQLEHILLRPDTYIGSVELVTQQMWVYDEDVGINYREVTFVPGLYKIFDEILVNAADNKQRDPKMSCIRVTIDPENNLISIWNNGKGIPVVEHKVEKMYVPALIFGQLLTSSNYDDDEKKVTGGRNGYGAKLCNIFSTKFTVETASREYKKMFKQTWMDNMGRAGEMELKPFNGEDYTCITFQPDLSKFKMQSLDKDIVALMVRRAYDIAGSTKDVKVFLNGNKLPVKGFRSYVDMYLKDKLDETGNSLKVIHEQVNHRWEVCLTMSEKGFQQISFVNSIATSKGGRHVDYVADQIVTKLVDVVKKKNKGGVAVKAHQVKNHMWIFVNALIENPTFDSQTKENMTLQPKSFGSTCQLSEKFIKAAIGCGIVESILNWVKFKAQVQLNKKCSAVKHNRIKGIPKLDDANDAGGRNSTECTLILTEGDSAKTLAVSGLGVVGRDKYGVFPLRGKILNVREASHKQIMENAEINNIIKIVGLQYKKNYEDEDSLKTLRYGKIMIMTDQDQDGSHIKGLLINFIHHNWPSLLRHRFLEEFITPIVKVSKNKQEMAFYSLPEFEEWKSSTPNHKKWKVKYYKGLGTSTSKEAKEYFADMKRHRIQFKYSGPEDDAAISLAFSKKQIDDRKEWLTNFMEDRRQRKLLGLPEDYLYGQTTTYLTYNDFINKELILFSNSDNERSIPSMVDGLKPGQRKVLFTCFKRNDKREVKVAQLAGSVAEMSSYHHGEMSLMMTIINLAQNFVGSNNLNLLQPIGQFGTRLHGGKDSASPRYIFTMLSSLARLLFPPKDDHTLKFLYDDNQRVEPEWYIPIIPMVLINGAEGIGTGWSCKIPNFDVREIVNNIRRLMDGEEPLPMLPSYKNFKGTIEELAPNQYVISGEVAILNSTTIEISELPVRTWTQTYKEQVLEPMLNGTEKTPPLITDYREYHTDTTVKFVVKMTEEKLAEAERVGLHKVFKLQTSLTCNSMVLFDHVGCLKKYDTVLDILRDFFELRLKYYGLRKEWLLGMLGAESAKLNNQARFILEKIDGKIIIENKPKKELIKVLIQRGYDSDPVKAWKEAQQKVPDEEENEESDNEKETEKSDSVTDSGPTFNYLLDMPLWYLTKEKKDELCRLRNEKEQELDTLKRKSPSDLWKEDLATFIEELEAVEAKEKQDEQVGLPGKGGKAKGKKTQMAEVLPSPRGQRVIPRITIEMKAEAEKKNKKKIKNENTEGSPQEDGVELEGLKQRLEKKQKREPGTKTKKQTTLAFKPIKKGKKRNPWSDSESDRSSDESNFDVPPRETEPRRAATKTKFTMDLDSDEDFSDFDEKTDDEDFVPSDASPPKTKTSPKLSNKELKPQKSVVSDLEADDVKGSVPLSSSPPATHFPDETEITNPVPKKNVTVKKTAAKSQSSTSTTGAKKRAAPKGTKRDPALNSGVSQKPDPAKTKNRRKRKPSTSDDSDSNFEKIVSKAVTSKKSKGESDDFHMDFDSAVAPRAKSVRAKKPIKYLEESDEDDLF
Outline: (§2)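 Stopped with EDTA and run on 1% agarose/TAE at 25 V for 4 h. EtBr-stained; supercoiled DNA quantified as % inhibition. Relative values are the ratio to the etoposide control.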

[2] = target: DNA topoisomerase 2-alpha (Homo sapiens) (UniProt P11388); experiment: Inhibition of human DNA topoisomerase 2 alpha-mediated DNA relaxation at 100 uM incubated for 30 mins using pBR322 DNA substrate by ethidium bromide dye-based agarose gel electrophoresis relative to control etoposide; outline: as §2
DU-145 = experiment: Cytotoxicity against human DU145 cells after 72 hrs by cell counting kit-8 analysis; type: functional, cell-based; settings: DU-145, 72 h; outline: as §1
[3] = target: T1, DNA topoisomerase 1 (Homo sapiens) (UniProt P11387); experiment: Inhibition of human recombinant DNA topoisomerase 1-mediated DNA relaxation at 100 uM incubated for 30 mins using pBR322 DNA substrate by ethidium bromide dye-based agarose gel electrophoresis relative to control camptothecin
T1 sequence (whole entry): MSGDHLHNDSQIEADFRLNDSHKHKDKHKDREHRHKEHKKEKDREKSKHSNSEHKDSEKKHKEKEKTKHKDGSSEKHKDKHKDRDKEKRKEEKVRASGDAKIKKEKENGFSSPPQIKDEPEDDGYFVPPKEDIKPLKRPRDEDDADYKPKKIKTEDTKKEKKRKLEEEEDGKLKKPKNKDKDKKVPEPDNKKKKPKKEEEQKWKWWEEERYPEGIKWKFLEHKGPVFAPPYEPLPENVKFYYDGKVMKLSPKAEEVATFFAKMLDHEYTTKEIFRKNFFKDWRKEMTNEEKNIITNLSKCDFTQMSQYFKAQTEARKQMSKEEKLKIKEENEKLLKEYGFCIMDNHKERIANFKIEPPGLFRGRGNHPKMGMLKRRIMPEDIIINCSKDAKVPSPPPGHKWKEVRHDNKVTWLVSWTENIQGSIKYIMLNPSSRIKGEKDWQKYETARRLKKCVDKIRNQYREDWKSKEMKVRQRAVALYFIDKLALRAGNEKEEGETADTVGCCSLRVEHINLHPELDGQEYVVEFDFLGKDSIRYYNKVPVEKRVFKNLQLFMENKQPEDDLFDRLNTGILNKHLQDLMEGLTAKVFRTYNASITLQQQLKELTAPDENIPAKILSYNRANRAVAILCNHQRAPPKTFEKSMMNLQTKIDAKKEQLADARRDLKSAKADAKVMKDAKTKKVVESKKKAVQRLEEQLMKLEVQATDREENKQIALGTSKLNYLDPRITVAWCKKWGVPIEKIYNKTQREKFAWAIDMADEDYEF
Outline: (§3)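 pBR322 (100 ng) with recombinant human topo I (0.4 units) in 10 mM Tris-HCl pH 7.9, 150 mM NaCl, 0.1% BSA, 1 mM spermidine, 5% glycerol, 30 min at 37 °C. Stopped with sarcosyl/glycerol/dye and run on 1% agarose/TAE at 15 V for 7 h. EtBr-stained; supercoiled DNA quantified as % inhibition. Relative values are the ratio to the camptothecin control.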

[4] = target: T1, DNA topoisomerase 1 (Homo sapiens); experiment: Inhibition of human recombinant DNA topoisomerase 1-mediated DNA relaxation at 100 uM incubated for 30 mins using pBR322 DNA substrate by ethidium bromide dye-based agarose gel electrophoresis; outline: as §3
T47D = experiment: Cytotoxicity against human T47D cells after 72 hrs by cell counting kit-8 analysis; type: functional, cell-based; outline: as §1
[5] = target: DNA topoisomerase 2-alpha (Homo sapiens) (UniProt P11388); experiment: Inhibition of human DNA topoisomerase 2 alpha-mediated DNA relaxation at 100 uM incubated for 30 mins using pBR322 DNA substrate by ethidium bromide dye-based agarose gel electrophoresis; outline: as §2
[6] = target: DNA topoisomerase 2-alpha (Homo sapiens) (UniProt P11388); experiment: Inhibition of human DNA topoisomerase 2 alpha-mediated DNA relaxation at 20 uM incubated for 30 mins using pBR322 DNA substrate by ethidium bromide dye-based agarose gel electrophoresis relative to control etoposide; outline: as §2
HCT-15 = experiment: Cytotoxicity against human HCT15 cells after 72 hrs by cell counting kit-8 analysis; type: functional, cell-based; settings: HCT-15, 72 h; outline: as §1
[7] = target: T1, DNA topoisomerase 1 (Homo sapiens); experiment: Inhibition of human recombinant DNA topoisomerase 1-mediated DNA relaxation at 20 uM incubated for 30 mins using pBR322 DNA substrate by ethidium bromide dye-based agarose gel electrophoresis; outline: as §3
[8] = target: T1, DNA topoisomerase 1 (Homo sapiens); experiment: Inhibition of human recombinant DNA topoisomerase 1-mediated DNA relaxation at 20 uM incubated for 30 mins using pBR322 DNA substrate by ethidium bromide dye-based agarose gel electrophoresis relative to control camptothecin; outline: as §3

Row | Compound | IC50 (MCF-10A) | inhibition [1] | Ratio [2] | IC50 (DU-145) | Ratio [3] | inhibition [4] | IC50 (T47D) | inhibition [5] | Ratio [6] | IC50 (HCT-15) | inhibition [7] | Ratio [8]
1 | COc1cccc2c1C(=O)c1c(O)c3c(c(O)c1C2=O)C[C@@](O)(C(=O)CO)C[C@@H]3O[C@H]1C[C@H](N)[C@H](O)[C@H](C)O1 [DOXORUBICIN HYDROCHLORIDE] | 0.93 µM | – | – | – | – | – | – | – | – | – | – | –
2 | COc1ccc(-c2cc3cc(C)ccc3c(-c3ccc(O)cc3)n2)cc1OC | 18.1 µM | 0% | 0.4 | 5.98 µM | 0.005 | 0.3% | 4.42 µM | 36.5% | 0 | 2.52 µM | – | –
3 | COc1ccc(-c2cc3ccccc3c(-c3cccc(OCCCN(C)C)c3)n2)cc1 | 10.2 µM | – | 0.32 | – | 0.81 | 47.9% | 0.16 µM | 20.2% | – | 1.75 µM | 12.1% | 0.38
4 | COc1ccc(-c2cc3cc(C)ccc3c(-c3cccc(O)c3)n2)cc1OC | 13.5 µM | 0.4% | 0.38 | 6.51 µM | 0.03 | 1.7% | 4.34 µM | 34.5% | 0.01 | 0.37 µM | – | –
5 | COc1ccc(-c2cc3cc(C)ccc3c(-c3cccc(N)c3)n2)cc1OC | 5.6 µM | – | 0.11 | – | 0.11 | 7.2% | 0.45 µM | 6.9% | – | 2.7 µM | – | –
6 | COc1ccc(-c2cc3ccccc3c(-c3cccc(OC)c3)n2)cc1 | > 50 µM | – | 0 | > 50 µM | 0.58 | 43.2% | 0.86 µM | 0% | – | 1.3 µM | 0% | 0
7 | COc1ccc(-c2cc3ccccc3c(-c3ccc(OC)cc3)n2)cc1 | > 50 µM | – | 0.11 | – | 0 | 0% | 0.85 µM | 7.4% | – | 2.79 µM | – | –
8 | COc1ccc(-c2cc3ccccc3c(-c3ccc(O)cc3)n2)cc1 | > 50 µM | – | 0 | > 50 µM | 0.09 | 6.7% | 1.22 µM | 0% | – | > 50 µM | – | –
9 | COc1cc(OC)cc(-c2cc3ccccc3c(-c3cccc(N)c3)n2)c1 | > 50 µM | – | 0.37 | – | 0 | 0% | 0.98 µM | 23.6% | – | 4.08 µM | – | –
10 | COc1ccc(-c2cc3ccccc3c(-c3cccc(N)c3)n2)cc1 | 18.8 µM | – | 0.12 | – | 0 | 0% | 0.95 µM | 7.7% | – | 2.35 µM | – | –
11 | COc1ccc(-c2cc3cc(C)ccc3c(-c3ccc(OCCN(C)C)cc3)n2)cc1OC | 5.31 µM | 15.3% | 1.24 | – | 1.22 | 79.6% | 2.33 µM | 75.8% | 0.41 | 0.97 µM | 0% | 0
12 | COc1cc(OC)cc(-c2cc3ccccc3c(-c3cccc(OC)c3)n2)c1 | > 50 µM | – | 0.26 | – | 0 | 0% | 1.12 µM | 16.7% | – | 1.17 µM | – | –
13 | COc1ccc(-c2nc(-c3ccc(OC)c(OC)c3)cc3cc(C)ccc23)cc1 | > 50 µM | – | 0 | > 50 µM | 0.04 | 2.3% | 3.34 µM | 0% | – | 28.7 µM | – | –
14 | COc1cccc(-c2nc(-c3ccc(OC)c(OC)c3)cc3cc(C)ccc23)c1 | > 50 µM | – | 0 | > 50 µM | 0.05 | 2.9% | 7.86 µM | 0% | – | 1.84 µM | – | –
15 | COc1ccc(-c2cc3cc(C)ccc3c(-c3cccc(OCCCN(C)C)c3)n2)c(C)c1 | 6.07 µM | 10.5% | 0.67 | – | 0.6 | 39.3% | 0.29 µM | 40.9% | 0.28 | 0.87 µM | 0% | 0
16 | COc1cc(OC)cc(-c2cc3cc(OC)c(OC)cc3c(-c3cccc(O)c3)n2)c1 | 5.9 µM | – | 0 | 8.12 µM | 0.06 | 4.6% | 3.92 µM | 0% | – | 0.54 µM | – | –
17 | COc1ccc(-c2cc3cc(C)ccc3c(-c3cccc(OCCN(C)C)c3)n2)c(C)c1 | 6.35 µM | 13.2% | 0.81 | – | 0.05 | 3.7% | 0.6 µM | 49.6% | 0.35 | 2.2 µM | – | –
18 | COc1ccc(-c2cc3ccccc3c(-c3cccc(O)c3)n2)cc1 | 7.83 µM | 0% | 1.07 | 5.36 µM | 0.12 | 9.4% | 0.58 µM | 84.3% | 0 | 1.2 µM | – | –

Reference: ChEMBL document CHEMBL4251575, “Design, synthesis, and biological evaluation of 1,3-diarylisoquinolines as novel topoisomerase I catalytic inhibitors” (Eur J Med Chem, 2018)
